Screening results from PubChem BioAssay.
Most compounds without a hit are left out; they make up all but 3.1% or so of the library.
rCAG RNA binder: binders of r(CAG) RNA repeats, primary screen, biochemical, fluorescence; r(CAG) RNA repeat, TO-PRO-1 dye displacement fluorescence; inhibition, % at 3 µM; 1.3% of 370,000 active;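 active = inhibition above the plate cutoff, the mean of all test compounds on that plate plus 3 SD, cut at about 35% in these data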;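 note: higher means more dye released from RNA so lower well fluorescence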
UHRF1 MBD2 ctr: UHRF1 methylated DNA binding inhibitors, primary screen, counter-screen for MBD2 inhibitor project, biochemical, TR-FRET, human UHRF1, single concentration; 0.75% of 370,000 active; UHRF1 binding to methylated oligo; inhibition, % at 4.4 µM; E3 ubiquitin-protein ligase UHRF1 (Homo sapiens), Q96T88;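 note: UHRF1 SRA domain binding a hemimethylated CpG hairpin DNA probe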
Target sequence (Q96T88 whole entry, looked up, the tested form may be a part): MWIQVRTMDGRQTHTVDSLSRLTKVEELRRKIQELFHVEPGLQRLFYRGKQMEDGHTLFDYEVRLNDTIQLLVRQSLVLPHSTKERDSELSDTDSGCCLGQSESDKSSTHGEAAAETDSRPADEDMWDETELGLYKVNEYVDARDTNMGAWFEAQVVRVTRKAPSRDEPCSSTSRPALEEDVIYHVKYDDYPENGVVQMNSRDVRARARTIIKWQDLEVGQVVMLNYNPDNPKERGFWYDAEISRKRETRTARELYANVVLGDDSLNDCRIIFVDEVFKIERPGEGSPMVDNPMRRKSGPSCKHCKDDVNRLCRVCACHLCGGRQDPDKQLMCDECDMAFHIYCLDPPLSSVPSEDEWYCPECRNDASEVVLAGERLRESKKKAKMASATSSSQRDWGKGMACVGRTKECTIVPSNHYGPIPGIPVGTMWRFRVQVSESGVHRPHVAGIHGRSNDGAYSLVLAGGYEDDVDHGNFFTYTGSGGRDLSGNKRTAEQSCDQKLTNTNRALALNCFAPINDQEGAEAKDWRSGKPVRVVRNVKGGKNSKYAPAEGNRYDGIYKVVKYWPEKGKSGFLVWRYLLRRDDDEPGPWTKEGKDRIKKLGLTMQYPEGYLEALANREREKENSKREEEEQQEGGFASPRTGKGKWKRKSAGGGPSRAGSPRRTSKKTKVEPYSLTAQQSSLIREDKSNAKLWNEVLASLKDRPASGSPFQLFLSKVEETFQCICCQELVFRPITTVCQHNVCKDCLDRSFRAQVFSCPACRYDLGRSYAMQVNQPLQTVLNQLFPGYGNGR
ATG4B inh: ATG4B protease inhibitors, primary screen, biochemical, fluorescence, uHTS. Cysteine protease ATG4B (Homo sapiens), Q9Y4P1. ATG4B cleavage of LC3-PLA2, NBD-HPC fluorescence, 1 h. inhibition, % at 8.33 µM. 0.51% of 340,000 active. AID 504462, 2011; in the data active = inhibition above about 40%
CSN deneddyl inh: inhibitors of CSN-mediated cullin deneddylation, primary screen, biochemical, fluorescence polarization, uHTS; COP9 signalosome complex subunit 5 (Homo sapiens), Q92905; Purified CSN, SCF-Nedd8-OG deneddylation; inhibition, % at 12.5 µM; 0.38% of 360,000 active; AID 651999, 2013;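 active = pattern-corrected inhibition above about 35%, with an unprinted fluorescence ratio check between 0.5 and 1.5, limit read from the data, passing the limit was not always enough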
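Assay system: Purified human Csn5 enzyme expressed in HEK293T cells | Amount: Enzyme 0.24 nM | Measured by: Fluorescence polarization readout | Medium: Tris/NaCl/DTT buffer, pH 7.5 | Compound dosing: One concentration, 12.5 µM, 0.25% DMSO | Times: 90 min incubation of compound, enzyme and substrate at room temperature | Control set: no-enzyme wells high, enzyme-with-substrate wells low | Read-out: % inhibition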
MBD2 DNA inh: inhibitors of MBD2 binding to methylated DNA, primary screen, biochemical, TR-FRET, DNA-binding domain, human. MBD2 binding to methylated oligonucleotide. inhibition, % at 4.4 µM. 0.31% of 370,000 active; in the data active = inhibition above about 13%
LEDGF integ inh: blockers of LEDGF/p75-dependent integrase strand transfer – biochemical, TR-FRET, high throughput, primary screen; HIV-1 integrase (with human LEDGF/p75); inhibition, % at 3.7 µM; 0.64% of 370,000 active; TR-FRET IN-LEDGF/p75 DNA integration, Eu/Cy5;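 active = inhibition above the screen-wide mean plus 3 SD, cut at about 13% in these data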;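 note: signal is the Cy5 over europium emission ratio at 671 and 618 nm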
rCAG binder conf: small molecules binding CAG repeat RNA – biochemical, fluorescence, confirmation; shares compounds with rCAG RNA binder; r(CAG) RNA repeat, TO-PRO-1 dye displacement fluorescence; inhibition, % at 3 µM; 70% of 4,300 active;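 active = inhibition above a per-plate cutoff, the mean inhibition of sample wells plus 3 SD, cut at about 35% in these data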;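 note: loss of TO-PRO-1 fluorescence as compound displaces dye from 1x1 AA loop RNA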
dCAG dye counter: displacement of TO-PRO-1 from CAG DNA duplex, counter-screen for rCAG RNA repeat binder project, biochemical, fluorescence, TO-PRO-1 dye, d(CAG) DNA oligo | shares compounds with rCAG RNA binder | d(CAG) DNA oligo TO-PRO-1 dye displacement | inhibition, % at 3 µM | 94% of 4,300 active | AID 652068, 2013;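 active = inhibition above its plate's cutoff, the mean test-well inhibition plus 3 SD, cut at about 4.8% in these data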;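 note: hits displace the dye from DNA and so lower well fluorescence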
UHRF1 DNA bind: UHRF1 methylated DNA binding inhibitors, counter-screen for MBD2 inhibitor project, biochemical, TR-FRET, human UHRF1; shares compounds with MBD2 DNA inh; UHRF1 binding to methylated oligonucleotide; inhibition, % at 4.4 µM; 25% of 1,000 active;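 note: UHRF1 SRA domain binding a labeled hemimethylated CpG hairpin DNA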
MBD2 DBD conf: inhibitors of MBD2 binding to methylated DNA, confirmation, biochemical, TR-FRET, DNA-binding domain, human; shares compounds with MBD2 DNA inh; inhibition, % at 4.4 µM; 26% of 1,000 active; TR-FRET MBD2-DBD binding to methylated oligonucleotide; AID 720531, 2013; in the data active = inhibition above about 14%
IN multimer act: HIV-1 IN multimer formation enhancers, counter-screen for LEDGF/p75 integration inhibitor project, biochemical, TR-FRET; 17% of 2,000 active; TR-FRET HIV-1 integrase multimerization; shares compounds with LEDGF integ inh; activation, % at 7.7 µM; in the data active = activation above about 8.9%
TR-FRET interf: TR-FRET optical interference artefacts, confirmation, artefact control for LEDGF/p75-dependent integration inhibitor project, biochemical, HIV-1 IN multimerization | shares compounds with LEDGF integ inh | TR-FRET optical interference counterscreen | inhibition, % at 7.7 µM | 2,000 tested, under 10 active | AID 1053135, 2014;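 active = inhibition above the mean over all tested compounds plus 3 SD, which no compound reached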
LEDGF integ conf: inhibitors of HIV-1 IN-LEDGF/p75 DNA integration, confirmation, biochemical, TR-FRET | shares compounds with LEDGF integ inh | TR-FRET LEDGF/p75-dependent HIV-1 integration | inhibition, % at 3.7 µM | 36% of 2,000 active; in the data active = inhibition above about 14%
A number is an active result; – = inactive; · = no result shown. Cut-off read from the data, not from the text of the source, unless noted: active = inhibition above about 21%; inactive = the rest.

SMILES	rCAG RNA binder	UHRF1 MBD2 ctr	ATG4B inh	CSN deneddyl inh	MBD2 DNA inh	LEDGF integ inh	rCAG binder conf	dCAG dye counter	UHRF1 DNA bind	MBD2 DBD conf	IN multimer act	TR-FRET interf	LEDGF integ conf
CC(C)c1cc(C(=O)N(C2CCCCC2)C2CCCCC2)no1	–	–	·	·	–	–	·	·	·	·	·	·	·
CCCc1cc(=O)[nH]c(SCC(=O)NCCCC(=O)OCC)n1	–	–	–	–	–	–	·	·	·	·	·	·	·
C=C1c2cccc(O)c2C(O)=C2C(=O)[C@]3(O)C(O)=C(C(N)=O)C(=O)[C@@H](N(C)C)[C@@H]3[C@@H](O)[C@H]12	85	98	–	–	91	85	–	9.8	21	–	50	–	63
CC(c1ccccc1)n1cc(C(=O)N2CCCC2)nn1 (stereo unspecified)	–	–	·	·	–	–	·	·	·	·	·	·	·
O=C1CCC(=O)c2ccc3c4c(ccc1c24)CC3	49	66	–	–	36	44	–	–	–	–	–	–	–
COCCN(CCOC)Cc1c(O)ccc2c1O/C(=C\c1ccc(C)o1)C2=O	36	–	–	–	–	40	–	–	·	·	13	–	14
N#C/C(=C/c1cccn1-c1cccc(C(=O)O)c1)c1ccc(Cl)cc1	–	–	–	–	–	–	·	·	·	·	·	·	·
CN(CCC#N)C(=O)COC(=O)c1c2c(nc3ccccc13)/C(=C\c1ccco1)CC2	65	41	–	–	20	50	57	31	35	29	21	–	70
Cc1[nH]n(-c2ccccc2)c(=O)c1C(c1ccc(O)c([N+](=O)[O-])c1)c1c(C)[nH]n(-c2ccccc2)c1=O	46	–	–	–	15	38	–	7.8	–	–	–	–	–
O=c1c(-c2c(O)cc(O)c3c(=O)cc(-c4ccc(O)cc4)oc23)c(-c2ccc(O)cc2)oc2cc(O)cc(O)c12	49	–	–	–	–	25	36	16	·	·	40	–	50
CCn1c(N)nc2c1c(=O)n(C)c(=O)n2C	–	–	–	–	–	–	·	·	·	·	·	·	·
O=C(Nc1ccc(Nc2ccccc2)cc1)c1ccc(Cl)cc1	–	–	–	–	–	–	·	·	·	·	·	·	·
CCOC(=O)[C@]12CCCC=C1N(Cc1ccc(OC)cc1)C(=O)[C@@H]2CC(=O)NCCc1ccccc1OC	–	–	·	·	–	–	·	·	·	·	·	·	·
COC(=O)c1ccc(N2NC(=O)/C(=C/c3cc(OC)c(OC)c(OC)c3)C2=O)cc1	65	–	–	–	–	14	61	20	·	·	–	–	–
COc1cccc(C(c2c(C)[nH]n(-c3ccccc3)c2=O)c2c(C)[nH]n(-c3ccccc3)c2=O)c1O	38	21	–	–	21	23	–	12	–	–	–	–	–
O=Cc1ccc(/C=C2\c3ccccc3C(=O)N2c2ccccc2)o1	41	–	·	·	–	38	–	15	·	·	–	–	20
O=C(NC1CCCCN(Cc2cccc(Cl)c2)C1=O)c1cccc(C(F)(F)F)c1 (stereo unspecified)	–	–	·	·	–	–	·	·	·	·	·	·	·
CCOC(=O)C1Nc2ccc(C(=O)O)cc2C2C=CCC12 (stereo unspecified)	61	72	–	–	27	67	–	5.4	48	–	45	–	60
C=CCNC(=O)CN(C(=O)Cc1ccc(Cl)nc1)c1cccc(Br)c1	–	–	·	·	–	–	·	·	·	·	·	·	·
COc1cc(C)c(C(=O)Oc2cc(C)c(C(=O)O)c(O)c2C)c(O)c1C(=O)O	–	–	–	–	–	–	·	·	·	·	·	·	·
COC(=O)C1CN(CC(C)C)CCS(=O)(=O)N1Cc1ccc(Cl)cc1 (stereo unspecified)	–	–	·	·	–	–	·	·	·	·	·	·	·
O=C(NCC(c1cccs1)N1CCOCC1)c1ccccc1NS(=O)(=O)c1ccc(Cl)c([N+](=O)[O-])c1 (stereo unspecified)	78	–	–	–	–	35	78	36	·	·	–	–	–
O=c1c(O)c(-c2ccc(O)c(O)c2)oc2cc(O)cc(O)c12	36	–	–	–	–	89	–	8.1	·	·	41	–	88
